ChEMBL document CHEMBL5678801, “A benzothiophene inhibitor of mitogen-activated protein kinase-activated protein kinase 2 inhibits tumor necrosis factor alpha production and has oral anti-inflammatory efficacy in acute and chronic models of inflammation” (J Pharmacol Exp Ther, 2010)

Tests used:
[1] = Tmax in Sprague-Dawley rat measured upto 24 hrs by […] analysis; type: ADME; conditions: in vivo
Method in brief: (§1)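 Male Sprague-Dawley rats (275-300 g), carotid-catheterized and acclimated overnight. Dosing was i.v. at 1 mpk (n=2) in 70% saline/20% PEG-400/10% ethanol, or oral at 3 mpk (n=3) as a suspension in 0.5% HPMC/Tween. Plasma drug was measured by LC-MS/MS. Cmax and Tmax were read from individual profiles. t½ came from the terminal log-linear slope and AUC by the linear trapezoidal rule. CL = dose/AUC0-∞, Vdss = CL×MRT, F = dose-normalized AUC po/iv.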

[2] = biological target: T1, Tyrosine-protein kinase receptor UFO (Homo sapiens, UniProt P30530); assay: Inhibition of Axl (unknown origin)
T1 sequence (P30530 whole entry): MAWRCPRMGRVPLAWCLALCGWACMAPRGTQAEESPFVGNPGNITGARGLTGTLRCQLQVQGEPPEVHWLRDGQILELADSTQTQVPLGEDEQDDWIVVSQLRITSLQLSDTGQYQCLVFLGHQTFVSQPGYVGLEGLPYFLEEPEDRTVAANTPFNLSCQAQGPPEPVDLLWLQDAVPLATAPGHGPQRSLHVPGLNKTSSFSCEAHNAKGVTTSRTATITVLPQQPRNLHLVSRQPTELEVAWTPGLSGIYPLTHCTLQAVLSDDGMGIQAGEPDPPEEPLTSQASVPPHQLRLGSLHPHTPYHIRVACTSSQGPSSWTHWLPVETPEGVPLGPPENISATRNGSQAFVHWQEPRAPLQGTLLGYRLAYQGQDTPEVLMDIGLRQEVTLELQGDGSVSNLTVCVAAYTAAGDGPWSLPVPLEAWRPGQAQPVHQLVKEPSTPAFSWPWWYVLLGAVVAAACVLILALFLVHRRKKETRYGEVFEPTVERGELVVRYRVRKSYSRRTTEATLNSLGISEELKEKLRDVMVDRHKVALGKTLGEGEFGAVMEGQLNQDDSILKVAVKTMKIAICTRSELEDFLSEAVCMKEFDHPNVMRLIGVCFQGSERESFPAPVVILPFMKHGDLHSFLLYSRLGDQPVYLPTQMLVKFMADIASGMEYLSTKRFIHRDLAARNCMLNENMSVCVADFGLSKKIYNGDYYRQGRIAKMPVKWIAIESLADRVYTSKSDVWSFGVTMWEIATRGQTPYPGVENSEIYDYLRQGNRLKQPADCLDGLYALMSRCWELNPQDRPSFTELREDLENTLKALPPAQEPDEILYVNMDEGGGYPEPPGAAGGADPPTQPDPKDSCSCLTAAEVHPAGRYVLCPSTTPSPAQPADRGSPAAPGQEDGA
Method in brief: (§2)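 Kinase panel: 200 kinases were first screened at 1 μM inhibitor for percent inhibition. Those above 50% inhibition were then titrated for IC50. MgATP was fixed at the Km(app) determined for each enzyme.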

[3] = Oral bioavailability in Sprague-Dawley rat at 3 mg/kg measured upto 24 hrs by […] analysis; type: ADME, organism-based; conditions: in vivo; method in brief: as §1
[4] = Cytotoxicity against human Whole blood cell assessed as reduction in cell viability at upto 20 uM; type: toxicity, cell-based
[5] = biological target: Cyclin-dependent kinase 5/CDK5 activator 1 (Homo sapiens, UniProt Q00535); assay: Inhibition of CDK5/p35 (unknown origin); type: protein-complex assay; method in brief: as §2
Chain of Cyclin-dependent kinase 5/CDK5 activator 1 (Q00535 whole entry): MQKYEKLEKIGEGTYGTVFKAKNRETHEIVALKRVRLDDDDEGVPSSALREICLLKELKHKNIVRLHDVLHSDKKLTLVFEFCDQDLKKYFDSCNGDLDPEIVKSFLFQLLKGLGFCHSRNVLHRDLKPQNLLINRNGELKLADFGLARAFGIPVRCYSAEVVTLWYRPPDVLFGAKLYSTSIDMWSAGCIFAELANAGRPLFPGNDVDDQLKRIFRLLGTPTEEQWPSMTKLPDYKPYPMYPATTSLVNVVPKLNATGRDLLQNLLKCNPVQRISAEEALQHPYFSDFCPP
Chain of Cyclin-dependent kinase 5/CDK5 activator 1 (Q15078 whole entry, further chain): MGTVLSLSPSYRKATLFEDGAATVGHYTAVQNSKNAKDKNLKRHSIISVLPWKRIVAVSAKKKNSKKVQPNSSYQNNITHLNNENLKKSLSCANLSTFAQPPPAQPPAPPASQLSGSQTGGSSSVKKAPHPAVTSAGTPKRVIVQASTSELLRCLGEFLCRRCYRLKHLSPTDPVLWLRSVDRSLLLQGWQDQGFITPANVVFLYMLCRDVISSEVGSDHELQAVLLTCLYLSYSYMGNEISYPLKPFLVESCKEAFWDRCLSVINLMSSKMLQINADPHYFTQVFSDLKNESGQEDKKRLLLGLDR

[6] = Unbound plasma concentration in po dosed LPS-induced Lewis rat model at ED80 concentration measured after 5.5 hrs of initial dose by LC-MS/MS analysis; type: ADME, organism-based; conditions: in vivo
Method in brief: (§3)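 Male Lewis rats (225-250 g, 5 per group) were fasted 18 h, then dosed orally at 0.2-60 mg/kg as a suspension in 0.5% methylcellulose/0.025% Tween 20. LPS 1 mg/kg was given i.v. 4 h later. Blood was taken by cardiac puncture 90 min after LPS. Serum TNFα was read by ELISA and drug by LC-MS/MS, three independent experiments. 4-parameter fit. Unbound values were corrected with measured rat plasma protein binding.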

[7] = Cytotoxicity against human PBMC cells assessed as reduction in cell viability at upto 20 uM; type: toxicity, cell-based
[8] = Cmax in chronic SCW-induced arthritis Lewis rat model plasma at ED80 concentration; type: ADME, cell-free
Method in brief: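 Female Lewis rats (125-140 g) received a single i.p. streptococcal cell wall injection. Animals showing the acute phase were pooled, 4-8 per group over three experiments. Dosing was oral gavage b.i.d., days 10-21, in methylcellulose-Tween-20 vehicle. Hind paw volume was read by displacement plethysmometer on day 21, as % inhibition of swelling. Plasma was sampled up to 11 h after the last dose, 3 rats per dose. ED values came from fitted curves.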

[9] = biological target: MAP kinase-activated protein kinase 2 (Homo sapiens, UniProt P49137); assay: Binding affinity to recombinant N-terminal truncated MK2 (45 to 371 residues) (unknown origin) expressed in Escherichia coli assessed as inhibition constant measured after 15 mins by surface plasmon resonance spectroscopy analysis
Chain of MAP kinase-activated protein kinase 2 (P49137 whole entry, the tested form may be a part): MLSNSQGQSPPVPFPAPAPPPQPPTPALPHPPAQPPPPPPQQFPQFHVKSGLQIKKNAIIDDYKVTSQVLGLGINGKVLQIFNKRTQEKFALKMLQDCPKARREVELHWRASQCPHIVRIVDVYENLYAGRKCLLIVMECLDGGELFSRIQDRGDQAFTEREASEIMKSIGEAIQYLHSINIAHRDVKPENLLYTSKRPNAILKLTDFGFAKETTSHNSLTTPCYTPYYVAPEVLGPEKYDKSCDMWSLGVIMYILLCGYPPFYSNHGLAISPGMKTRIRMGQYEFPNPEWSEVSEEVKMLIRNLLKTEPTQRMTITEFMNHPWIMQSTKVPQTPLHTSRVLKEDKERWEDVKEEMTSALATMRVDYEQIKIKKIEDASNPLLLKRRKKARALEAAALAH

[10] = Plasma concentration in po dosed LPS-induced Lewis rat model at ED80 concentration measured after 5.5 hrs of initial dose by LC-MS/MS analysis; type: ADME, organism-based; method in brief: as §3
[11] = Inhibition of IL-1 beta production in LPS induced human Whole blood cell preincubated with compound for 1 hr followed by LPS induction and measured after 16 hrs; type: functional, cell-based
Method in brief: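 Human whole blood was stimulated ex vivo with LPS 100 ng/ml. Plasma cytokines were read by MSD 4-plex: TNFα at 4 h; IL-1β, IL-6 and IL-8 at 16 h. Data are means ±S.E.M. of two independent experiments in duplicate, three donors. IC50 by 4-parameter nonlinear regression.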

[12] = Antiinflammatory activity in human PBMC cells assessed as inhibition of LPS induced TNF alpha production preincubated for 1 hr followed by LPS stimulation and measured after 16 hrs by MSD analysis; type: functional, cell-based
[13] = Inhibition of recombinant RSK1/2/3/4 (unknown origin) using KKKALSRQLSVAA as substrate incubated for 1 hr followed by substrate addition in presence of ATP; parameters: species or system Homo sapiens
Method in brief: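 MAPKAP family kinases were activated by p38α (1:50 molar, 250 μM ATP, 1 h, 30°C). Assays ran in 20 mM HEPES pH 7.5, 10 mM MgCl2, 1 mM DTT, 0.01% BSA, 0.0005% Tween-20, at MgATP fixed at each enzyme's Km(app). The 33P-labelled product peptide was separated by ion exchange. Duplicate experiments. MSK1 (367-802) and MSK2 (351-772) were N-terminal 6xHis constructs from Sf9 cells.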

SMILES: Cc1ccc(-c2ccc3c(ccc4sc5c(c43)NC[C@@H](C)NC5=O)n2)cn1
- Tmax [1]: 10.2 min
- IC50 [2]: 0.428 µM
- bioavailability [3]: 46%
- Activity [4]: Non-Toxic
- IC50 [5]: 0.902 µM
- Cp(f) [6]: 0.34 µM
- Activity [7]: Non-Toxic
- Cmax [8]: 28 µM
- Ki [9]: 0.003 µM
- concentration at 5.5 h [10]: 4.2 µM
- IC50 [11]: > 25 µM
- IC50 [12]: 0.214 µM
- IC50 [13]: > 1 µM
